Measurements reported in ChEMBL document CHEMBL1123419, “Synthesis and antiviral activity of sulfonamidobenzophenone oximes and sulfonamidobenzamides” (1986).
Values after ≈ are worked out from the molar mass of the structure shown.

Key:
CV-1 = assay: Chemotherapeutic index in CV-1 cells (chemotherapeutic index=50% cytotoxic dose/50% effective dose).; format: functional, Cercopithecidae
How it was run: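 Index = 50% cytotoxic dose / 50% plaque-inhibition dose. For cytotoxicity, 200 cells/mL in suspension were mixed with 10% FBS MEM carrying serial compound dilutions and incubated 7 days at 37 °C under 5% CO2. Colonies were stained with 1% crystal violet and counted, and the 50% cytotoxic dose was read from the dose-response curve.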

Poliovirus 1 = assay: microbe, parasite or virus in culture; format: functional; conditions: Enterovirus C; read-out: ED50 (the source's name)
Enterovirus [1] = assay: Antiviral activity against rhinovirus 1A using plaque-inhibition assay; format: functional; conditions: read-out: ED50 (the source's name)
How it was run: (§1)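 Plaque reduction: confluent monolayers were infected with 100-200 PFU. Hela (Ohio) cells were used for rhinoviruses 10 and 1A and coxsackieviruses B4 and A9, CV-1 for poliovirus type 1 Mahoney, and LLC-MK2 for enterovirus 70. Cells were overlaid with 2.0% agar in MEM plus 4% FBS containing serial compound concentrations. Incubation was 37 °C for polio/coxsackie and 33 °C for rhino/enterovirus, with a neutral red (0.004%) second overlay. ED50 was taken from the dose-response curve.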

Enterovirus [2] = assay: Antiviral activity against rhinovirus 10 using plaque-inhibition assay; format: functional; conditions: read-out: ED50 (the source's name); how it was run: as §1

SMILES	Chemotherapeutic index (CV-1)	EC50 (Poliovirus 1) [µg/mL]	EC50 (Enterovirus [1]) [µg/mL]	EC50 (Enterovirus [2]) [µg/mL]
CC(C)c1ccc(NC(=O)c2ccc(NS(=O)(=O)N(C)C)cc2)cc1	10	0.21 (≈ 0.581 µM)	0.1 (≈ 0.277 µM)	–
CCCCCc1ccc(NC(=O)c2ccc(NS(=O)(=O)N(C)C)cc2)cc1	4	0.32 (≈ 0.822 µM)	0.51 (≈ 1.31 µM)	–
CCCCc1ccc(NC(=O)c2cccc(NS(=O)(=O)C(C)C)c2)cc1	–	0.42 (≈ 1.12 µM)	–	–
CC(C)S(=O)(=O)Nc1cccc(C(=O)NCc2ccccc2)c1	–	> 50	–	–
CCCOc1ccc(NC(=O)c2ccc(NS(=O)(=O)N(C)C)cc2)cc1	–	0.7 (≈ 1.85 µM)	–	–
CN(C)S(=O)(=O)Nc1cccc(NC(=O)c2ccccc2)c1	–	20 (≈ 62.6 µM)	–	–
CCCc1ccc(NC(=O)c2ccc(NS(=O)(=O)N(C)C)cc2)cc1	6	0.16 (≈ 0.443 µM)	0.15 (≈ 0.415 µM)	–
CN(C)S(=O)(=O)Nc1cccc(/C(=N/O)c2ccc3c(c2)OCO3)c1	–	3.4 (≈ 9.36 µM)	–	–
CN(C)S(=O)(=O)Nc1ccc(C(=O)Nc2ccc(C(F)(F)F)cc2)cc1	19	0.18 (≈ 0.465 µM)	0.17 (≈ 0.439 µM)	–
CN(C)S(=O)(=O)Nc1cccc(/C(=N/O)c2ccc(CO)cc2)c1	55	0.4 (≈ 1.14 µM)	–	0.37 (≈ 1.06 µM)
CC(C)S(=O)(=O)Nc1cccc(C(=O)Nc2ccccc2)c1	–	7 (≈ 22 µM)	–	–
CSc1ccc(/C(=N\O)c2cccc(NS(=O)(=O)N(C)C)c2)cc1	9	0.32 (≈ 0.876 µM)	–	0.26 (≈ 0.711 µM)
CN(C)S(=O)(=O)Nc1ccc(C(=O)Nc2ccccc2)cc1	–	3 (≈ 9.39 µM)	–	–
CC(C)S(=O)(=O)Nc1cccc(/C(=N/O)c2ccc(CO)cc2)c1	–	–	–	0.39 (≈ 1.12 µM)
COc1cccc(/C(=N\O)c2cccc(NS(=O)(=O)N(C)C)c2)c1	74	0.34 (≈ 0.973 µM)	–	0.41 (≈ 1.17 µM)
Cc1ccc(NC(=O)c2ccc(NS(=O)(=O)N(C)C)cc2)cc1	370	0.54 (≈ 1.62 µM)	0.38 (≈ 1.14 µM)	–
CC(C)S(=O)(=O)Nc1ccc(C(=O)Nc2ccc(C(F)(F)F)cc2)cc1	–	0.25 (≈ 0.647 µM)	–	–
O=C(Nc1ccccc1)c1cccc(NS(=O)(=O)N2CCCC2)c1	–	6.4 (≈ 18.5 µM)	–	–
Cc1ccc(NS(=O)(=O)C(C)C)cc1C(=O)Nc1ccc(Cl)cc1	–	12 (≈ 32.7 µM)	–	–
CN(C)S(=O)(=O)Nc1ccc(C(=O)Nc2cccc(Cl)c2)cc1	–	1.6 (≈ 4.52 µM)	–	–

SMILES	Chemotherapeutic index (CV-1)	EC50 (Poliovirus 1) [µg/mL]	EC50 (Enterovirus [1]) [µg/mL]	EC50 (Enterovirus [2]) [µg/mL]
CN(C)S(=O)(=O)Nc1cccc(/C(=N/O)c2ccc(Cl)cc2)c1	26	0.46 (≈ 1.3 µM)	–	0.53 (≈ 1.5 µM)
COc1ccc(/C(=N\O)c2cccc(NS(=O)(=O)C(C)C)c2)cc1	32	0.36 (≈ 1.03 µM)	–	0.62 (≈ 1.78 µM)
CC(C)S(=O)(=O)Nc1cccc(C(=O)Nc2nccs2)c1	–	25 (≈ 76.8 µM)	–	–
CC(C)S(=O)(=O)Nc1cccc(C(=O)Nc2ccc(Cl)c(Cl)c2)c1	–	> 25	–	–
CN(C)S(=O)(=O)Nc1ccc(C(=O)Nc2ccc(C(C)(C)C)cc2)cc1	–	0.12 (≈ 0.32 µM)	–	–
CN(C)S(=O)(=O)Nc1cccc(C(=O)Nc2ccc(Br)cc2)c1	–	1.7 (≈ 4.27 µM)	–	–
COc1ccc(/C(=N\O)c2cccc(NS(=O)(=O)N(C)C)c2)c(OC)c1	28	1 (≈ 2.64 µM)	–	0.89 (≈ 2.35 µM)
CN(C)S(=O)(=O)Nc1ccc(C(=O)Nc2cccc(Br)c2)cc1	–	5 (≈ 12.6 µM)	–	–
CC(C)S(=O)(=O)Nc1cccc(C(=O)Nc2cccc(CO)c2)c1	–	> 50	–	–
CN(C)S(=O)(=O)Nc1cccc(C(=O)Nc2ccccc2)c1	–	4 (≈ 12.5 µM)	–	–
CN(C)S(=O)(=O)Nc1ccc(C(=O)Nc2ccccc2Cl)cc1	–	6.2 (≈ 17.5 µM)	–	–
CN(C)S(=O)(=O)Nc1cccc(C(=O)Nc2ccc(C#N)cc2)c1	–	5 (≈ 14.5 µM)	–	–
CC(C)S(=O)(=O)Nc1cccc(C(=O)Nc2cccc(O)c2)c1	–	25 (≈ 74.8 µM)	–	–
CN(C)S(=O)(=O)Nc1cccc(C(=O)NC2CCCCC2)c1	–	28 (≈ 86 µM)	–	–
COC(=O)c1ccc(NC(=O)c2cccc(NS(=O)(=O)C(C)C)c2)cc1	–	4 (≈ 10.6 µM)	–	–
Cc1cccc(NC(=O)c2ccc(NS(=O)(=O)N(C)C)cc2)c1	–	2.3 (≈ 6.9 µM)	–	–
CC(C)S(=O)(=O)Nc1cccc(C(=O)NCc2ccco2)c1	–	> 50	–	–
COc1ccc(/C(=N\O)c2cccc(NS(=O)(=O)N3CCCC3)c2)cc1	–	1.1 (≈ 2.93 µM)	–	–
CC(=O)c1ccccc1NC(=O)c1cccc(NS(=O)(=O)C(C)C)c1	–	5 (≈ 13.9 µM)	–	–
